Test results from ChEMBL document CHEMBL1128718, “2-Substituted penems with amino acid-related side chains: synthesis and antibacterial activity of a new series of beta-lactam antibiotics” (1995).
Converted amounts (≈) assume the structure as drawn.

Tests used:
Format in all cases: functional
Staphylococcus aureus [1] = assay: In vitro antibacterial activity against Sa(II) Staphylococcus aureus ATCC 25923
Summary of the method: (§1)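 Panel of standard ATCC strains plus modified strains: methicillin-resistant, hyperpermeable, β-lactamase-producing (TEM1, TEM2, SHV) and β-lactamase-lacking. MIC determined in Mueller Hinton 2 medium, inoculum 10⁴ cells/mL, incubated 24 h at 37 °C.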

Pseudomonas aeruginosa [2] = assay: In Vitro antibacterial activity against (Pa) hyperpermeable Pseudomonas aeruginosa […] strain; summary of the method: as §1
Escherichia coli [3] = assay: In Vitro antibacterial activity against (Ec L) Escherichia coli […] strain; summary of the method: as §1
Enterococcus faecalis = assay: In Vitro antibacterial activity against (Ef) Enterococcus faecalis ATCC 29212; summary of the method: as §1
Escherichia coli [4] = assay: In Vitro antibacterial activity against (Ec SHV) Escherichia coli […] strain; summary of the method: as §1
Pseudomonas aeruginosa [5] = assay: In Vitro antibacterial activity against (Pa G242) hyperpermeable Pseudomonas aeruginosa strain; summary of the method: as §1
Escherichia coli [6] = assay: In Vitro antibacterial activity against (Ec TEM1) Escherichia coli […] strain; summary of the method: as §1
Staphylococcus aureus [7] = assay: In vitro antibacterial activity against Sa MR(I) heterogeneous methicillin resistant Staphylococcus aureus
Summary of the method: (§2)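 MIC was determined in Mueller Hinton 2 medium with an inoculum of 10⁴ cells/mL and incubation for 24 h at 37 °C. Strains: Sa(I) is S. aureus ATCC 29213; Sa MR(I) is a heterogeneous methicillin-resistant S. aureus; Sa MR(II) is a homogeneous methicillin-resistant S. aureus.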

Staphylococcus aureus [8] = assay: In vitro antibacterial activity against Sa(I) Staphylococcus aureus ATCC 29213; summary of the method: as §2
Escherichia coli [9] = assay: In Vitro antibacterial activity against (Ec TEM2) Escherichia coli […] strain; summary of the method: as §1
Pseudomonas aeruginosa [10] = assay: In Vitro antibacterial activity against (Pa) Pseudomonas aeruginosa ATCC 27853; summary of the method: as §1
Staphylococcus aureus [11] = assay: In vitro antibacterial activity against Sa MR(II) homogeneous methicillin resistant Staphylococcus aureus; summary of the method: as §2
Escherichia coli [12] = assay: In Vitro antibacterial activity against (Ec) Escherichia coli ATCC 25922; summary of the method: as §1
Escherichia coli [13] = assay: In Vitro antibacterial activity against (Ec DC2) hyperpermeable Escherichia coli strain; summary of the method: as §1

Row | SMILES | MIC (Staphylococcus aureus [1]) [µg/mL] | MIC (Pseudomonas aeruginosa [2]) [µg/mL] | MIC (Escherichia coli [3]) [µg/mL] | MIC (Enterococcus faecalis) [µg/mL] | MIC (Escherichia coli [4]) [µg/mL] | MIC (Pseudomonas aeruginosa [5]) [µg/mL] | MIC (Escherichia coli [6]) [µg/mL] | MIC (Staphylococcus aureus [7]) [µg/mL] | MIC (Staphylococcus aureus [8]) [µg/mL] | MIC (Escherichia coli [9]) [µg/mL] | MIC (Pseudomonas aeruginosa [10]) [µg/mL] | MIC (Staphylococcus aureus [11]) [µg/mL] | MIC (Escherichia coli [12]) [µg/mL] | MIC (Escherichia coli [13]) [µg/mL]
1 | C[C@@H](O)[C@H]1C(=O)N2C(C(=O)O)=C(CN3CCCCC3C(N)=O)S[C@H]12 (stereo partly specified) | 0.06 (≈ 0.169 µM) | 4 (≈ 11.3 µM) | 1 (≈ 2.81 µM) | 16 (≈ 45 µM) | 2 (≈ 5.63 µM) | 1 (≈ 2.81 µM) | 1 (≈ 2.81 µM) | 0.12 (≈ 0.338 µM) | 0.12 (≈ 0.338 µM) | 2 (≈ 5.63 µM) | > 64 | 2 (≈ 5.63 µM) | 1 (≈ 2.81 µM) | 1 (≈ 2.81 µM)
2 | C[C@@H](O)[C@H]1C(=O)N2C(C(=O)O)=C(CN(C)C(CO)C(N)=O)S[C@H]12 (stereo partly specified) | 0.06 (≈ 0.174 µM) | 8 (≈ 23.2 µM) | 0.5 (≈ 1.45 µM) | 4 (≈ 11.6 µM) | 2 (≈ 5.79 µM) | 1 (≈ 2.9 µM) | 1 (≈ 2.9 µM) | 0.25 (≈ 0.724 µM) | 0.12 (≈ 0.347 µM) | 1 (≈ 2.9 µM) | > 64 | 8 (≈ 23.2 µM) | 0.12 (≈ 0.347 µM) | 1 (≈ 2.9 µM)
3 | C[C@@H](O)[C@H]1C(=O)N2C(C(=O)O)=C(CN3CC3C(N)=O)S[C@H]12 (stereo partly specified) | 0.25 (≈ 0.798 µM) | 1 (≈ 3.19 µM) | 4 (≈ 12.8 µM) | 16 (≈ 51.1 µM) | 4 (≈ 12.8 µM) | 2 (≈ 6.38 µM) | 2 (≈ 6.38 µM) | 0.25 (≈ 0.798 µM) | 0.5 (≈ 1.6 µM) | 2 (≈ 6.38 µM) | > 64 | 8 (≈ 25.5 µM) | 2 (≈ 6.38 µM) | 4 (≈ 12.8 µM)
4 | C[C@@H](O)[C@H]1C(=O)N2C(C(=O)O)=C(CN3C[C@@H](O)C[C@H]3C(N)=O)S[C@H]12 | 0.12 (≈ 0.336 µM) | 0.5 (≈ 1.4 µM) | 2 (≈ 5.6 µM) | 16 (≈ 44.8 µM) | 2 (≈ 5.6 µM) | 2 (≈ 5.6 µM) | 1 (≈ 2.8 µM) | 0.25 (≈ 0.7 µM) | 0.25 (≈ 0.7 µM) | 2 (≈ 5.6 µM) | > 64 | 8 (≈ 22.4 µM) | 0.5 (≈ 1.4 µM) | 2 (≈ 5.6 µM)
5 | C[C@@H](O)[C@H]1C(=O)N2C(C(=O)O)=C(CN3C[C@@H](O)C[C@@H]3C(N)=O)S[C@H]12 | 0.06 (≈ 0.168 µM) | 0.5 (≈ 1.4 µM) | 1 (≈ 2.8 µM) | 32 (≈ 89.5 µM) | 1 (≈ 2.8 µM) | 1 (≈ 2.8 µM) | 1 (≈ 2.8 µM) | 0.25 (≈ 0.7 µM) | 0.12 (≈ 0.336 µM) | 1 (≈ 2.8 µM) | > 64 | 16 (≈ 44.8 µM) | 1 (≈ 2.8 µM) | 1 (≈ 2.8 µM)
6 | C[C@@H](O)[C@H]1C(=O)N2C(C(=O)O)=C(CN(C)CCC(N)=O)S[C@H]12 | 0.06 (≈ 0.182 µM) | 2 (≈ 6.07 µM) | 1 (≈ 3.04 µM) | 16 (≈ 48.6 µM) | 1 (≈ 3.04 µM) | 1 (≈ 3.04 µM) | 1 (≈ 3.04 µM) | 0.12 (≈ 0.364 µM) | 0.12 (≈ 0.364 µM) | 1 (≈ 3.04 µM) | > 64 | 2 (≈ 6.07 µM) | 0.5 (≈ 1.52 µM) | 2 (≈ 6.07 µM)
7 | C[C@@H](O)[C@H]1C(=O)N2C(C(=O)O)=C(CN(C)C(Cc3ccccc3)C(N)=O)S[C@H]12 (stereo partly specified) | 0.015 (≈ 0.037 µM) | > 64 | > 64 | 4 (≈ 9.86 µM) |  |  | 32 (≈ 78.9 µM) | 0.12 (≈ 0.296 µM) | 0.12 (≈ 0.296 µM) | > 64 | > 64 | 2 (≈ 4.93 µM) | 16 (≈ 39.5 µM) | 1 (≈ 2.47 µM)
8 | C[C@@H](O)[C@H]1C(=O)N2C(C(=O)O)=C(CN(C)CC(=O)N3CCN(C)CC3)S[C@H]12 | 0.25 (≈ 0.627 µM) | 4 (≈ 10 µM) | 1 (≈ 2.51 µM) | 16 (≈ 40.2 µM) | 1 (≈ 2.51 µM) | 1 (≈ 2.51 µM) | 1 (≈ 2.51 µM) | 0.5 (≈ 1.25 µM) | 0.25 (≈ 0.627 µM) | 1 (≈ 2.51 µM) | > 64 | 4 (≈ 10 µM) | 0.5 (≈ 1.25 µM) | 1 (≈ 2.51 µM)
9 | C[C@@H](O)[C@H]1C(=O)N2C(C(=O)O)=C(CN(C)CC(=O)N(C)C)S[C@H]12 | 0.12 (≈ 0.349 µM) | 4 (≈ 11.6 µM) | 0.5 (≈ 1.46 µM) |  | 1 (≈ 2.91 µM) | 0.5 (≈ 1.46 µM) | 1 (≈ 2.91 µM) |  | 0.25 (≈ 0.728 µM) | 1 (≈ 2.91 µM) | > 64 | 4 (≈ 11.6 µM) | 0.5 (≈ 1.46 µM) | 1 (≈ 2.91 µM)
10 | C[C@@H](O)[C@H]1C(=O)N2C(C(=O)O)=C(CN3CCC(C(N)=O)CC3)S[C@H]12 | 0.015 (≈ 0.0422 µM) | 1 (≈ 2.81 µM) | 2 (≈ 5.63 µM) | 16 (≈ 45 µM) | 2 (≈ 5.63 µM) | 2 (≈ 5.63 µM) | 2 (≈ 5.63 µM) | 0.12 (≈ 0.338 µM) | 0.06 (≈ 0.169 µM) | 2 (≈ 5.63 µM) | > 64 | 2 (≈ 5.63 µM) | 2 (≈ 5.63 µM) | 2 (≈ 5.63 µM)
